NR3A LBD binder: binders of NR3A ligand-binding domain, primary screen, biophysical, differential scanning fluorimetry, uHTS | Glutamate receptor ionotropic, NMDA 3A (GRIN3A) ligand-binding domain | NR3A LBD differential scanning fluorimetry, Tm shift; 0% = protein alone, 100% = glycine-bound protein | Tm shift relative to glycine control, % at 25 µM | hit rate 2.5% among 340,000 | AID 1259313, 2017;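 active = melting temperature shift of at least 10% of the positive control shift, at one fixed dose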
T cruzi repl: inhibitors of intracellular T. cruzi growth, primary screen, luminescence, NIH3T3 host cells. inhibition, % (no concentration beside the values). T. cruzi beta-gal in NIH3T3, 90 h. hit rate 1.4% among 300,000;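 active = mean inhibition across valid replicates above about 55%, limit read from the data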;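 also: signal also drops with host cell toxicity which is not excluded here; 0% = plate median of DMSO wells and 100% = zero luminescence signal; higher percent means less beta-gal luminescence so fewer parasites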
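Assay system: NIH/3T3 host cells with β-galactosidase reporter T. cruzi; input: 5,000 host fibroblasts per well; compound: single 50 nL compound addition per well in DMSO; timing: ≥90 h infection period, 3 h prior cell attachment; measured by: GalScreen β-gal luminescence, detergent lysis, 60 min; evaluation: percent inhibition of parasite-derived β-gal signal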
CSC inhib: cancer stem cell viability inhibitors, primary screen, luminescence; cancer stem cell-like cells viability; inhibition, % at 7.5 µM; hit rate 1.1% among 300,000; in the data active = inhibition above about 75%; tested in HMLE shEcad cells
Beta cell apopt: inhibitors of cytokine-induced beta cell apoptosis, primary screen, luminescence; INS-1E cytokine-induced death, ATP luminescence, 48 h; percent of positive-control rescue, neutral wells zero; protection from apoptosis, % (no concentration beside the values); hit rate 0.8% among 300,000; AID 435005, 2010;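 active = Every replicate reaches about 75%, or at least half do and their mean reaches it too, limit read from the data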;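 also: 0% = cytokine-treated negative control wells and 100% = positive control rescue; higher means more ATP so stronger rescue from cytokine killing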
PREPL inhibitor: PREPL enzyme inhibitors, primary screen, biochemical, fluorescence polarization | Prolyl endopeptidase-like (Homo sapiens), Q4J6C6 | recombinant PREPL, fluorescence polarization activity-based probe | inhibition, % at 5.96 µM | hit rate 0.68% among 320,000 | AID 2751, 2010; in the data active = inhibition above about 43%;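 also: 0% = enzyme with DMSO and 100% = wells lacking enzyme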
Target sequence (Q4J6C6 whole entry, looked up): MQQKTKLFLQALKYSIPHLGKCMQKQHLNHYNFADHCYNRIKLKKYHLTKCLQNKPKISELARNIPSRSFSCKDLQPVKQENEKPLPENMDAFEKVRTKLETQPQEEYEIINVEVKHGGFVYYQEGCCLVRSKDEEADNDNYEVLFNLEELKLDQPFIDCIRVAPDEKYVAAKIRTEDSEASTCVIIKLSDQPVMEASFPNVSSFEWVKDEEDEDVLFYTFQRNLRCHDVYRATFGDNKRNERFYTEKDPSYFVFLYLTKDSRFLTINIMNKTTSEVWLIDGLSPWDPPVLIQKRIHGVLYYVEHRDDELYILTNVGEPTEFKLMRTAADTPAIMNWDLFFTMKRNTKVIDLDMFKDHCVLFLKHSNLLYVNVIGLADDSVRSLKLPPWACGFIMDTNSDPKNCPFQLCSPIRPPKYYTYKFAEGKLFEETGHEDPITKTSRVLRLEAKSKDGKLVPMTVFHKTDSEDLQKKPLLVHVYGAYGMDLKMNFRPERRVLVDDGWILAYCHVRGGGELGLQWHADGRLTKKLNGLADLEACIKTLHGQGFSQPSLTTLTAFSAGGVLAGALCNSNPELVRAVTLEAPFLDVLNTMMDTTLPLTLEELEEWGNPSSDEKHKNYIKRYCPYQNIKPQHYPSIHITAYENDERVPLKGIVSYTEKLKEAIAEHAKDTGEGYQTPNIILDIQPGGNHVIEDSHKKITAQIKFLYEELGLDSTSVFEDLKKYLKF
CHOP inh: inhibitors of CHOP promoter induction, primary screen, cell-based, unfolded protein response, luciferase reporter | CHO-K1 CHOP-promoter luciferase, tunicamycin-induced, 15-18 h | inhibition, % at 10 µM | hit rate 3.8% among 220,000 | AID 2732, 2010;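 active = compounds that reduced the stress-induced luciferase reporter signal by more than about 70% of percent inhibition, limit read from the data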;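 also: 0% = tunicamycin plus vehicle and 100% = wells without tunicamycin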
Active calls of the source: *; / = not tested or not shown. Compounds with a hit are over-represented: about 6.7% of the library has one in this group of screens.

SMILES	NR3A LBD binder	T cruzi repl	CSC inhib	Beta cell apopt	PREPL inhibitor	CHOP inh
CCOc1ccc(Nc2nc3ccccc3c(=O)s2)cc1	-2	-3	-28	3	4	-10
CC(C)(C)c1cc(NCc2ccccn2)n2ncc(-c3ccc(Cl)cc3)c2n1	13*	23	56	7	17	-5
O=C(CCc1ccccc1)Nc1cccc(NC(=O)CCc2ccccc2)c1	-10	-10	-1	2	6	72*
CC(C)(C)n1nnnc1C(c1cccs1)N1CCCC2(CCCCC2)C1 (centres undefined)	-15	63*	28	-3	4	15
COc1ccc(N=C(c2ccccc2)c2c(C)[nH]n(-c3ccccc3)c2=O)c(OC)c1	0	39	/	15	5	15
Cc1ccc(C(=O)Nc2ccc(S(=O)(=O)NCc3ccco3)cc2)cc1	-1	-13	-1	0	3	50
COc1ccc(-c2ccc(N(C)C)cc2)cc1[C@H]1[C@@H]2C=CCC[C@@]2(C)C(=O)N1Cc1ccccc1	-2	34	49	4	2	7
Cc1cc(C)nc(NS(=O)(=O)c2ccc(N/C=C/C(=O)c3ccc(Cl)cc3)cc2)n1	-17	-1	9	1	-3	92*
CCOc1ccc(-c2c[n+]3c(n2-c2ccccc2)CCCCC3)cc1	1	66*	40	98*	8	-7
Cc1ccsc1/C=N/NC(=O)c1cc(-c2ccncc2)nc2ccccc12	-3	-49	78*	4	-11	18
CCN(CC)C(=O)Cn1c(=O)c2ccccc2n2c(=S)sc(-c3cccc(C)c3)c12	1	17	-5	-1	16	8
Cc1ccc(Nc2nc(Nc3ccc(C)cc3)nc(SC3=NCCS3)n2)cc1	7	29	33	24	8	90*
Cc1ccc2oc(-c3ccc(NC(=O)c4ccncc4)cc3O)nc2c1	33*	4	1	0	7	-17
CC(C)(C)C1CCC(N2CCN(c3ccccc3)CC2)CC1 (centres undefined)	1	33	-9	-8	-2	/
O=[N+]([O-])c1c(Nc2cccc(O)c2)cc(Cl)c2nonc12	-4	60*	69	34	17	/
Cc1cccc(C(=O)CC(=O)c2cc(Cl)ccc2O)c1	-4	31	32	44	-16	108*
NC(=O)C1C(=O)c2ccccc2C1(C[N+](=O)[O-])c1ccccc1 (centres undefined)	2	/	/	/	/	/
Oc1c(Cl)cc(Cl)cc1CNc1ccccn1	-4	3	/	/	/	/
COc1ccc(CNC(=O)C(C)Sc2nc3ccccc3c(=O)n2CC2CCCO2)cc1 (centres undefined)	-2	/	/	-5	16	/
O=C(N/N=C/c1cccc(Cl)c1Cl)Nc1ccccc1	5	1	-6	-7	30	71*
Cc1cc(C)c2c3c(sc2n1)C1(CCSCC1)C(C#N)=C(N)O3	16*	64*	14	12	2	59
O=[N+]([O-])c1ccc(-c2nc(Nc3cccc(O)c3)c3ccccc3n2)cc1	30*	-14	94*	/	29	/
Cc1ccc(C(=O)Nc2ccc(OCc3ccccc3)cc2)cc1[N+](=O)[O-]	28*	-5	2	1	9	55
CCOc1ccc(NC(=O)CC2C(=O)N(c3ccc(OC)c(Cl)c3)C(=S)N2C2CC2)cc1 (centres undefined)	25*	27	2	-5	5	/
Cc1ccc(C(C)n2cc(C(=O)NCc3ccccn3)nn2)cc1 (centres undefined)	0	8	-1	1	-1	30
Cc1ccccc1N/N=C/c1ccc(C#N)cc1	18*	12	41	-3	19	15
Cc1cnc(NC(=O)Cc2ccc(Br)cc2)s1	3	-26	-8	-16	-5	/
Nc1nc(OCC(F)(F)F)cc(Oc2ccccc2F)n1	0	5	-3	1	5	46
Cc1nc2ccccn2c1-c1csc(NCc2ccco2)n1	0	16	-15	/	15	/
